From ChEMBL document CHEMBL4177557, “Anti-inflammatory Flavan-3-ol-dihydroretrochalcones from Daemonorops draco” (J Nat Prod, 2017)

Columns and labels:
Neutrophil [1] = experiment: Inhibition of fMLP/CB-induced superoxide anion production in human neutrophils assessed as SOD-based ferricytochrome c reduction assay; type: functional, cell-based
Procedure, shortened: (§1)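 Isolated human neutrophils stimulated with fMLP plus cytochalasin B. Superoxide measured as SOD-inhibitable ferricytochrome c reduction. Azurophilic degranulation measured as elastase release. IC50, the concentration giving 50% inhibition, calculated by computer; mean ± SEM, n = 3–5; Student's t test.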

Neutrophil [2] = experiment: Inhibition of fMLP/CB-induced elastase release in human neutrophils; type: functional, cell-based; procedure, shortened: as §1

SMILES | IC50 (Neutrophil [1]) | IC50 (Neutrophil [2])
O=c1cc(N2CCOCC2)oc2c(-c3ccccc3)cccc12 [LY-294002] | 0.4 µM | 1.5 µM
COC1=CC(=O)[C@]2(C)C(=O)[C@@]1(CCC(=O)c1ccccc1)[C@H]1c3c(cc(O)c(C)c3OC)O[C@]2(c2ccccc2)[C@@H]1O | > 10 µM | > 10 µM
COC1=CC(=O)C(C)=C2O[C@]3(c4ccccc4)Oc4cc(O)c(C)c(OC)c4[C@@H]([C@H]3O)[C@]12CCC(=O)c1ccccc1 | 3.1 µM | 4.5 µM
COC1=C(CCC(=O)c2ccccc2)C(=O)[C@@H]2C(=O)[C@H]1[C@H]1c3c(cc(O)c(C)c3OC)O[C@]2(c2ccccc2)[C@@H]1O | > 10 µM | > 10 µM
